How the values were obtained:
[1] = target: Estrogen receptor beta (Homo sapiens) (UniProt Q92731); test: Relative binding affinity for Estrogen receptor beta
[2] = Octanol-water partition coefficient (logP) of the compound measured by RP-HPLC; format: physicochemical
Method in brief: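 Reverse-phase HPLC capacity factors measured in an organic phase of 85%-60% methanol containing 0.25% octanol, against an aqueous phase of 0.15% n-decylamine in 0.02 M MOPS pH 7.4 made with octanol-saturated water. Extrapolated to 100% aqueous to give kNw. log Po/w = 0.13418 + 0.98452 log kNw.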

Estrogen receptor beta (Homo sapiens), sequence (Q92731 whole entry): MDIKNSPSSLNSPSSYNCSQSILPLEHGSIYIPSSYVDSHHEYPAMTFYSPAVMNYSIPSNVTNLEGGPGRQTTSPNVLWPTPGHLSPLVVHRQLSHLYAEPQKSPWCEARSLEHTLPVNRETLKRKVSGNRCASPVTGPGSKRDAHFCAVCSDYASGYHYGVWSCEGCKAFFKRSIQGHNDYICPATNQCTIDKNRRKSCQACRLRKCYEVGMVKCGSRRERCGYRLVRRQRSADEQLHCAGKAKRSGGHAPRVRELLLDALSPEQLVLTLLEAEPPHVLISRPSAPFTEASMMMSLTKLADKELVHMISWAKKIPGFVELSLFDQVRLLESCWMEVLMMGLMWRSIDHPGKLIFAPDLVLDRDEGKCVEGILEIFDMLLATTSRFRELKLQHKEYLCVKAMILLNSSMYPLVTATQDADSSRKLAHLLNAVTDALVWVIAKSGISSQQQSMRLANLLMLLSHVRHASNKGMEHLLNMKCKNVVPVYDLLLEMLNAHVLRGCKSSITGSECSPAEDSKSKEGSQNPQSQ

**Q.** Which relative binding affinity (RBA) [1] does the source give for `C[C@]12CC[C@@H]3c4ccc(O)cc4CC[C@H]3[C@@H]1CC[C@@H]2O` [ESTRADIOL] here?
**A.** 100

**Q.** What about the logP [2] of the same compound?
**A.** 3.5

**Q.** With `CC/C(=C(/c1ccc(O)cc1)c1ccc(OCCN(C)C)cc1)c1ccccc1` [listing 1 of 3 here] as the compound, how does the logP [2] read?
**A.** 3.2

**Q.** With `CC/C(=C(/c1ccc(O)cc1)c1ccc(OCCN(C)C)cc1)c1ccccc1` [listing 2 of 3 here] as the compound, how does the logP [2] read?
**A.** 3.4

**Q.** Which relative binding affinity (RBA) [1] does the source give for `CC/C(=C(/c1ccc(O)cc1)c1ccc(OCCN(C)C)cc1)c1ccccc1` [listing 3 of 3 here] here?
**A.** 18.5

Reference: ChEMBL document CHEMBL1143594, “Selective estrogen receptor modulators in the ruthenocene series. Synthesis and biological behavior” (J Med Chem, 2005)
